# Entries after “also recorded” stand apart in the source; their conditions may differ.
# Legend:
# [1] = system: patients with advanced or metastatic solid tumours; assay: Safety: treatment-emergent adverse events; type: in vivo, human
# How it was run: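 Safety covered monotherapy Parts 1a/2, with oral tablet or capsule dosing twice daily on days 1–28 of 28-day cycles. TEAEs were graded by CTCAE v4.03, which counts malignant progression as an AE. Laboratory values, vital signs and physical examinations were also monitored. The safety population was all patients receiving ≥1 dose. DLTs were defined as grade 3–4 toxicities, urea cycle inhibition, or AUC0–12h >100 µg.h/mL.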
# T-cell = settings: in vitro; cited from earlier work
# plasma arginine = assay: Pharmacodynamics: plasma arginine concentration by LC-MS/MS; type: in vivo, human; settings: monotherapy / INCB001158 overall
# [2] = INCB001158 plasma pharmacokinetics; type: in vivo, human; settings: for Cmax: Cmax (mean±SD); for half-life: t1/2 (mean±SD)
# [3] = human, plasma, oral, 50 mg, Part 1a C1D1 single dose 50 mg (n=8)
# [4] = human, plasma, oral, 75 mg, Part 1a C1D1 single dose 75 mg (n=7)
smiles,measurement,setting,value
C[C@H](N)C(=O)N1C[C@H](CCCB(O)O)[C@](N)(C(=O)O)C1 [INCB001158],Any grade ≥3 TEAE,[1]; monotherapy 100 mg bid (n=85),40 (47.1) n (%)
same,Any irTEAE,[1]; monotherapy 100 mg bid (n=85),1 (1.2) n (%)
same,"Constipation, any-grade TEAE",[1]; monotherapy 100 mg bid (n=85),18 (21.2) n (%)
same,"Decreased appetite, any-grade TEAE",[1]; monotherapy 100 mg bid (n=85),17 (20.0) n (%)
same,"Diarrhoea, any-grade TEAE",[1]; monotherapy 100 mg bid (n=85),5 (5.9) n (%)
same,"Fatigue, any-grade TEAE",[1]; monotherapy 100 mg bid (n=85),23 (27.1) n (%)
same,"Fatigue, grade ≥3 TEAE",[1]; monotherapy 100 mg bid (n=85),6 (7.1) n (%)
same,"Hypoalbuminaemia, any-grade TEAE",[1]; monotherapy 100 mg bid (n=85),6 (7.1) n (%)
same,"Hyponatraemia, any-grade TEAE",[1]; monotherapy 100 mg bid (n=85),5 (5.9) n (%)
same,"Hyponatraemia, grade ≥3 TEAE",[1]; monotherapy 100 mg bid (n=85),2 (2.4) n (%)
same,"Malignant neoplasm progression, grade ≥3 TEAE",[1]; monotherapy 100 mg bid (n=85),5 (5.9) n (%)
same,"Nausea, any-grade TEAE",[1]; monotherapy 100 mg bid (n=85),18 (21.2) n (%)
same,"Oedema peripheral, any-grade TEAE",[1]; monotherapy 100 mg bid (n=85),13 (15.3) n (%)
same,"Vomiting, any-grade TEAE",[1]; monotherapy 100 mg bid (n=85),9 (10.6) n (%)
same,"Colitis, irTEAE","[1]; monotherapy 100 mg bid (n=85), related to INCB001158 treatment",1 (1.2)¶ n (%)
same,"ALT increased, any-grade TEAE",[1]; monotherapy 150 mg bid (n=7),1 (14.3) n (%)
same,"AST increased, any-grade TEAE",[1]; monotherapy 150 mg bid (n=7),1 (14.3) n (%)
same,"Abdominal pain, any-grade TEAE",[1]; monotherapy 150 mg bid (n=7),1 (14.3) n (%)
same,"Abdominal pain, grade ≥3 TEAE",[1]; monotherapy 150 mg bid (n=7),0 n (%)
same,"Anaemia, any-grade TEAE",[1]; monotherapy 150 mg bid (n=7),0 n (%)
same,"Anaemia, grade ≥3 TEAE",[1]; monotherapy 150 mg bid (n=7),0 n (%)
same,Any TEAE,[1]; monotherapy 150 mg bid (n=7),7 (100.0) n (%)
same,Any grade ≥3 TEAE,[1]; monotherapy 150 mg bid (n=7),1 (14.3) n (%)
same,Any irTEAE,[1]; monotherapy 150 mg bid (n=7),0 n (%)
same,"Colitis, irTEAE",[1]; monotherapy 150 mg bid (n=7),0 n (%)
same,"Constipation, any-grade TEAE",[1]; monotherapy 150 mg bid (n=7),2 (28.6) n (%)
same,"Decreased appetite, any-grade TEAE",[1]; monotherapy 150 mg bid (n=7),2 (28.6) n (%)
same,"Diarrhoea, any-grade TEAE",[1]; monotherapy 150 mg bid (n=7),1 (14.3) n (%)
same,"Fatigue, any-grade TEAE",[1]; monotherapy 150 mg bid (n=7),3 (42.9) n (%)
same,"Fatigue, grade ≥3 TEAE",[1]; monotherapy 150 mg bid (n=7),0 n (%)
same,"Hypoalbuminaemia, any-grade TEAE",[1]; monotherapy 150 mg bid (n=7),1 (14.3) n (%)
same,"Hyponatraemia, any-grade TEAE",[1]; monotherapy 150 mg bid (n=7),1 (14.3) n (%)
same,"Hyponatraemia, grade ≥3 TEAE",[1]; monotherapy 150 mg bid (n=7),1 (14.3) n (%)
same,"Malignant neoplasm progression, grade ≥3 TEAE",[1]; monotherapy 150 mg bid (n=7),0 n (%)
same,"Nausea, any-grade TEAE",[1]; monotherapy 150 mg bid (n=7),1 (14.3) n (%)
same,"Oedema peripheral, any-grade TEAE",[1]; monotherapy 150 mg bid (n=7),1 (14.3) n (%)
same,"Vomiting, any-grade TEAE",[1]; monotherapy 150 mg bid (n=7),0 n (%)
same,DLT,"[1]; monotherapy 150 mg two times per day, one DLT",treatment-related grade 2 malaise
same,TEAEs leading to INCB001158 discontinuation,[1]; monotherapy (8 patients),7.5%
same,fatal TEAEs,"[1]; monotherapy (10 patients), none considered related to INCB001158",9.3%
same,TEAEs leading to INCB001158 dose interruption,[1]; monotherapy (33 patients),30.8%
same,Serious TEAEs,[1]; monotherapy (36 patients),33.6%
same,patients with grade ≥3 TEAEs,[1]; monotherapy (N=107),45.8%
same,INCB001158-related fatigue,[1]; monotherapy (n=10/107),9.3%
same,INCB001158-related nausea,[1]; monotherapy (n=10/107),9.3%
same,TEAEs grade 1/2 in severity,[1]; monotherapy Parts 1a/2,54.2%
same,"ALT increased, any-grade TEAE",[1]; monotherapy Total (N=107),5 (4.7) n (%)
same,"AST increased, any-grade TEAE",[1]; monotherapy Total (N=107),10 (9.3) n (%)
same,"Abdominal pain, any-grade TEAE",[1]; monotherapy Total (N=107),18 (16.8) n (%)
same,"Abdominal pain, grade ≥3 TEAE",[1]; monotherapy Total (N=107),6 (5.6) n (%)
same,"Anaemia, any-grade TEAE",[1]; monotherapy Total (N=107),17 (15.9) n (%)
same,"Anaemia, grade ≥3 TEAE",[1]; monotherapy Total (N=107),6 (5.6) n (%)
same,Any TEAE,[1]; monotherapy Total (N=107),102 (95.3) n (%)
same,Any grade ≥3 TEAE,[1]; monotherapy Total (N=107),49 (45.8) n (%)
same,Any irTEAE,[1]; monotherapy Total (N=107),1 (0.9) n (%)
same,"Colitis, irTEAE",[1]; monotherapy Total (N=107),1 (0.9) n (%)
same,"Constipation, any-grade TEAE",[1]; monotherapy Total (N=107),23 (21.5) n (%)
same,"Decreased appetite, any-grade TEAE",[1]; monotherapy Total (N=107),21 (19.6) n (%)
same,"Diarrhoea, any-grade TEAE",[1]; monotherapy Total (N=107),6 (5.6) n (%)
same,"Fatigue, any-grade TEAE",[1]; monotherapy Total (N=107),30 (28.0) n (%)
same,"Fatigue, grade ≥3 TEAE",[1]; monotherapy Total (N=107),6 (5.6) n (%)
same,"Hypoalbuminaemia, any-grade TEAE",[1]; monotherapy Total (N=107),7 (6.5) n (%)
same,"Hyponatraemia, any-grade TEAE",[1]; monotherapy Total (N=107),7 (6.5) n (%)
same,"Hyponatraemia, grade ≥3 TEAE",[1]; monotherapy Total (N=107),3 (2.8) n (%)
same,"Malignant neoplasm progression, grade ≥3 TEAE",[1]; monotherapy Total (N=107),5 (4.7) n (%)
same,"Nausea, any-grade TEAE",[1]; monotherapy Total (N=107),24 (22.4) n (%)
same,"Oedema peripheral, any-grade TEAE",[1]; monotherapy Total (N=107),16 (15.0) n (%)
same,"Vomiting, any-grade TEAE",[1]; monotherapy Total (N=107),14 (13.1) n (%)
same,tolerability,[1]; monotherapy and combination with pembrolizumab,generally well tolerated
same,patients with INCB001158-related TEAEs,"[1]; monotherapy, safety-evaluable population",43 n
same,immune-related TEAE of colitis,"[1]; monotherapy, one patient, led to discontinuation",0.9%
same,serious INCB001158-related TEAE,"[1]; monotherapy, one patient, recovered/resolved",grade 3 adrenal haemorrhage
same,maximum tolerated dose,[1]; up to 150 mg two times per day,No maximum tolerated dose was reached
same,T-cell immunosuppression,T-cell,reversed T-cell immunosuppression in vitro
same,plasma arginine change on treatment,plasma arginine,dose-dependently increased; also recorded: dose-dependent increase in plasma arginine
same,"dose proportionality of plasma exposure (Cmax, AUC)","[2]; after multiple oral administrations, 50 mg to 150 mg two times per day",increased approximately dose proportionally
same,AUC(0-inf),"[2]; human, plasma, oral, 50 mg",8860 ± 3810 ng·h/mL
same,Cmax,[2]; [3],795 ± 259 ng/mL
same,half-life,[2]; [3],5.5 ± 1.4 h
same,Cmax,[2]; [4],1350 ± 379 ng/mL
same,half-life,[2]; [4],5.3 ± 1 h
same,time to steady state,"[2]; monotherapy, from predose PK samples",< 1 week

# Reference: PMC11235002 (BMJ Oncology, 2024)
